Where a name gives a salt, the structure may show the parent alone. Read-outs that look alike come from different tables or passages of the source.
Assays:
A549 cells [1] = assay: MTT cytotoxicity assay; assay type: cell-based, human; conditions: read-out: IC50 (in vitro cytotoxicity)
Method in brief: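 A549 cells seeded at 5 × 10³/well in DMEM with 10% FBS and antibiotics, preincubated 24 h at 37 °C, 5% CO₂. Test drug in PBS added at various concentrations for 48 h; untreated controls received fresh medium. MTT (5 mg/mL stock) added for 4 h, formazan dissolved in DMSO, absorbance read at 490 nm. Triplicate measurements.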

C6 cells = assay: Cellular uptake of FITC-labeled peptides by flow cytometry, C6; assay type: cell-based, rat; conditions: 5 × 10^−6 mol/L, 4 h
Method in brief: (§1)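 Cells grown in DMEM with 10% FBS at 37 °C, 5% CO₂. Seeded at 8 × 10⁴ cells/well and incubated overnight. FITC-labeled peptides (N-terminal Cys–maleimide-FITC) added at a final 5 × 10⁻⁶ mol/L for 4 h. Cells then trypsinized, centrifuged, resuspended in PBS and analysed by flow cytometry. Fluorescence signal compared between labeled peptides.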

A549 cells [2] = assay: Cellular uptake of FITC-labeled peptides by flow cytometry, A549; assay type: cell-based, human; conditions: 5 × 10^−6 mol/L, 4 h
Method in brief: as §1

HUVEC = assay: Cellular uptake of FITC-labeled peptides by flow cytometry, HUVEC; assay type: cell-based, human; conditions: 5 × 10^−6 mol/L, 4 h
Method in brief: as §1

U87 cells = assay: Cellular uptake of FITC-labeled peptides by flow cytometry, U87; assay type: cell-based, human; conditions: 5 × 10^−6 mol/L, 4 h
Method in brief: as §1

N.N.O=C([O-])C1(C(=O)[O-])CCC1.[Pt+2] [carboplatin]
IC50 (A549 cells [1]; A549 cells, MTT assay, 48 h treatment, triplicate): 138 µM

Nc1ccn([C@@H]2O[C@H](CO)[C@@H](O)C2(F)F)c(=O)n1 [gemcitabine, Gemcitabine hydrochloride]
IC50 (A549 cells [1]; Homo sapiens, A549, 48 h): 4.83 µM

FITC-D(CRGERPPR)
mean fluorescent intensity, times higher than FITC-D(CRPPREGR) (C6 cells): 2.9 times
mean fluorescent intensity, times higher than that of FITC-CRGERPPR (C6 cells): 5.4 times
FITC-positive ratio, times higher than that of FITC-CRGERPPR (A549 cells [2]): 1.6 times
FITC-positive ratio, times higher than that of FITC-D(CRPPREGR) (A549 cells [2]): 1.3 times
mean fluorescent intensity, times higher than that of FITC-CRGERPPR (HUVEC): ~13.1 times
mean fluorescent intensity, times higher than that of FITC-D(CRPPREGR) (HUVEC): 5.7 times
mean fluorescent intensity, times higher than FITC-D(CRPPREGR) (U87 cells): 3.5 times
mean fluorescent intensity, times higher than that of FITC-CRGERPPR (U87 cells): 3.3 times

— article PMC6146380 (Acta Pharmaceutica Sinica. B, 2018)
